Results from ChEMBL document CHEMBL1130172, “Discovery of a novel class of substituted pyrrolooctahydroisoquinolines as potent and selective delta opioid agonists, based on an extension of the message-address concept” (J Med Chem, 1997).

Key:
[1] = target: T1, Delta-type opioid receptor (Mus musculus, UniProt P32300); experiment: In vitro antagonist activity against Opioid receptor delta 1 in the presence of 30 nM naltrindole, in a mouse vas deferens assay; assay type: functional, tissue-based
[2] = target: T1, Delta-type opioid receptor; experiment: Binding affinity against Opioid receptor delta 1 using [3H][D-Ala2, D-Leu5]-enkephalin as radioligand
[3] = target: Kappa-type opioid receptor (Mus musculus, UniProt P33534); experiment: Binding affinity against Opioid receptor kappa 1 using [3H]-U-69,593 as radioligand
Sequence of Kappa-type opioid receptor (P33534 whole entry): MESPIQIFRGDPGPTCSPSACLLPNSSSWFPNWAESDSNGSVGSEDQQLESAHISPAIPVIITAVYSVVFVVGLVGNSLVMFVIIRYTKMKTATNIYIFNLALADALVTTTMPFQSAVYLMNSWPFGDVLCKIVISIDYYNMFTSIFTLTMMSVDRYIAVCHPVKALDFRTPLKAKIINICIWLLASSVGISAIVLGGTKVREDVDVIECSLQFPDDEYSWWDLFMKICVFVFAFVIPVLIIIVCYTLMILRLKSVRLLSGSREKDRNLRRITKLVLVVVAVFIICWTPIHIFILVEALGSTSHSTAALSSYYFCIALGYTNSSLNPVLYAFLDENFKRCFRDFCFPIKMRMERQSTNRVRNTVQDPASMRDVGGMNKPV
In short: (§1)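 Whole-brain (minus cerebellum) membranes from male CD-1 mice in 50 mM Tris-HCl pH 7.4, preincubated 45 min at 37 °C. μ labelled with 0.7 nM [3H]DAMGO, κ with 1.2 nM [3H]U69593 (PEI-presoaked filters); 50 min at 25 °C in triplicate; nonspecific with 10 μM naloxone. IC50 by nonlinear regression, Ki by Cheng–Prusoff; mean ± SEM, n=3 unless stated.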

Mu-type opioid receptor = Mu-type opioid receptor (Mus musculus, UniProt P42866); experiment: Binding affinity against Opioid receptor mu 1 using [3H][D-Ala2, MePhe4, Gly-ol5]-enkephalin as radioligand; in short: as §1
Sequence of Mu-type opioid receptor (P42866 whole entry): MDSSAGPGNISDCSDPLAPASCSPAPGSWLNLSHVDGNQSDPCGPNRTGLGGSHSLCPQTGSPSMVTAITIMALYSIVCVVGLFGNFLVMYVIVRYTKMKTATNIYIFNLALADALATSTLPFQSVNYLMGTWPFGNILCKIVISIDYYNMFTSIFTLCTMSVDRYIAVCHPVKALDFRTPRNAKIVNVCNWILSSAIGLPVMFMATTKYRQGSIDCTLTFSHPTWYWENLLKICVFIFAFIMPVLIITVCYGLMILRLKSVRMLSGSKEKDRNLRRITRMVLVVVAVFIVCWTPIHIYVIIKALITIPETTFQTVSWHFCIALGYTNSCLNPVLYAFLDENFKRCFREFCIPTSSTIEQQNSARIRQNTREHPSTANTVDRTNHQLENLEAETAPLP

[4] = target: T1, Delta-type opioid receptor; experiment: In vitro agonist activity for Opioid receptor delta 1 was determined in a mouse vas deferens assay; assay type: functional, tissue-based
Mus musculus [5] = experiment: Antinociceptive activity in mouse abdominal constriction test after intracerebroventricular administration; assay type: functional, Abdomen
In short: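 Male Swiss mice (20-35 g); drug given icv by needle through the skull 1.5 mm right of bregma on the coronal suture (3.5 mm protrusion), 5 min before ip phenyl-p-benzoquinone (2 mg/kg, 10 mL/kg, at 37 °C).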

Mus musculus [6] = species on record: Mus musculus; experiment: Selectivity ratio of the affinity for kappa and delta opioid receptors (Ki kappa/Ki delta)
In short: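 Ratios of Ki values: δ Ki from [3H]DADLE (1 nM) on NG108-15 membranes; μ Ki from [3H]DAMGO (0.7 nM) and κ Ki from [3H]U69593 (1.2 nM) on mouse brain membranes; all 25 °C competition assays with Ki derived by Cheng–Prusoff.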

[7] = target: T1, Delta-type opioid receptor; experiment: Inv itro antagonist activity against Opioid receptor delta 1 in the presence of 30 nM naltrindole, in a mouse vas deferens assay; assay type: functional, tissue-based
In short: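 Isolated vasa deferentia from CD-1 mice (25–35 g) held in Mg2+-free Krebs buffer, oxygenated with 95% O2/5% CO2, at 37 °C. Electrical field stimulation: 50 ms trains of 2 ms pulses at 50 Hz, 60–70 V maximal, trains at 0.1 Hz. Agonist concentration–response curves built cumulatively in the presence of 30 nM naltrindole.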

T1 sequence (P32300 whole entry): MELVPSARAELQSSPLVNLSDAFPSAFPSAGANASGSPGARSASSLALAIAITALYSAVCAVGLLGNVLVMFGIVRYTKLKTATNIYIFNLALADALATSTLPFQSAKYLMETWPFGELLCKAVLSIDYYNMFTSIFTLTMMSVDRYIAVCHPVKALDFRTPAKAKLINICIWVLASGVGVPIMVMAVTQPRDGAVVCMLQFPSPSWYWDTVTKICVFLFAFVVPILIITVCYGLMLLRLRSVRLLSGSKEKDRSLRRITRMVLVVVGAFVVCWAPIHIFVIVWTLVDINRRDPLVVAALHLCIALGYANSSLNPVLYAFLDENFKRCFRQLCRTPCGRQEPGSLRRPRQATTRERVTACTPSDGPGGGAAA

| Structure (SMILES) | Ki [2] [nM] | Ki [3] [nM] | Ki (Mu-type opioid receptor) [nM] | Selectivity ratio (Mus musculus [6]) | further results |
| --- | --- | --- | --- | --- | --- |
| CCN1CC[C@]2(c3cccc(O)c3)Cc3[nH]c(C(=O)N(CC)CC)c(C)c3C[C@H]2C1 (racemic) [listing 1 of 2 here] | 1.9 | 1300 | 407 | – | IC50 [1]: 330 nM; IC50 [4]: 34 nM; ED50 (Mus musculus [5]): 1.6 ug mouse-1 |
| CCN1CC[C@]2(c3cccc(O)c3)Cc3[nH]c4ccccc4c3C[C@H]2C1 (racemic) [listing 1 of 2 here] | 7.1 | 334 | 2090 | – | – |
| CCN(CC)C(=O)c1[nH]c2c(c1C)C[C@H]1CN(C)CC[C@]1(c1cccc(O)c1)C2 (racemic) | 2.1 | 500 | 93 | 240 | – |
| CCN(CC)C(=O)c1[nH]c2c(c1C)C[C@H]1CN(CC3CC3)CC[C@]1(c1cccc(O)c1)C2 (racemic) | 1.7 | 63.1 | 14.1 | 37 | – |
| CCN1CC[C@]2(c3cccc(O)c3)Cc3[nH]c(C(=O)N(CC)CC)c(C)c3C[C@H]2C1 (racemic) [listing 2 of 2 here] | – | – | – | 690 | – |
| CCN1CC[C@]2(c3cccc(O)c3)Cc3[nH]c4ccccc4c3C[C@H]2C1 (racemic) [listing 2 of 2 here] | – | – | – | 50 | – |
| CCN1CC[C@]2(c3cccc(O)c3)Cc3[nH]c4ccccc4c3C[C@H]2C1 (stereo in doubt; (+)-3) [listing 1 of 2 here] | 2.2 | 771 | 2620 | – | – |
| CCN1CC[C@]2(c3cccc(O)c3)Cc3[nH]c4ccccc4c3C[C@H]2C1 (stereo in doubt; (+)-3) [listing 2 of 2 here] | – | – | – | 350 | – |
| CCN1CC[C@]2(c3cccc(O)c3)Cc3[nH]c(C(=O)N(CC)CC)c(C)c3C[C@H]2C1 (stereo in doubt; (+)-5b) [listing 1 of 2 here] | 3540 | 6000 | > 5000 | – | – |
| CCN1CC[C@]2(c3cccc(O)c3)Cc3[nH]c(C(=O)N(CC)CC)c(C)c3C[C@H]2C1 (stereo in doubt; (+)-5b) [listing 2 of 2 here] | – | – | – | 2 | – |
| CCN1CC[C@]2(c3cccc(O)c3)Cc3[nH]c4ccccc4c3C[C@H]2C1 (stereo in doubt; (-)-3) [listing 1 of 2 here] | 1970 | 167 | 1630 | – | – |
| CCN1CC[C@]2(c3cccc(O)c3)Cc3[nH]c4ccccc4c3C[C@H]2C1 (stereo in doubt; (-)-3) [listing 2 of 2 here] | – | – | – | 0.1 | – |
| CCN1CC[C@]2(c3cccc(O)c3)Cc3[nH]c(C(=O)N(CC)CC)c(C)c3C[C@H]2C1 (stereo in doubt; (-)-5b) [listing 1 of 2 here] | 0.9 | 1340 | 129 | – | IC50 [4]: 26 nM; IC50 [7]: 462 nM |
| CCN1CC[C@]2(c3cccc(O)c3)Cc3[nH]c(C(=O)N(CC)CC)c(C)c3C[C@H]2C1 (stereo in doubt; (-)-5b) [listing 2 of 2 here] | – | – | – | 1480 | – |
| Oc1ccc2c3c1O[C@H]1c4[nH]c5ccccc5c4C[C@@]4(O)[C@@H](C2)N(CC2CC2)CC[C@]314 [NALTRINDOLE] | 0.5 | 9.5 | 15 | 20 | – |
| CN1CC[C@]23c4c5ccc(O)c4O[C@H]2c2[nH]c4ccccc4c2C[C@@]3(O)[C@H]1C5 [OXYMORPHINDOLE] | 0.8 | 77 | 661 | 90 | – |
| C=CCN1C[C@H](C)N([C@H](c2ccc(C(=O)N(CC)CC)cc2)c2cccc(OC)c2)C[C@H]1C [SNC-80] | – | 1350 | 1300 | – | – |
